Results: ChEMBL document CHEMBL4732237, “Discovery of 4-alkoxy-2-aryl-6,7-dimethoxyquinolines as a new class of topoisomerase I inhibitors endowed with potent in vitro anticancer activity” (2021)

Key:
Assay type in all cases: functional
Details in all cases: read-out: GI
[1] = test system: OVCAR-8; assay: Growth inhibition of human OVCAR-8 cells at 10 uM incubated for 48 hrs by sulforhodamine B assay relative to control
Method in brief: (§1)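 NCI one-dose screen. Cells grown in RPMI 1640 with 5% FBS and 2 mM L-glutamine, plated and incubated 24 h at 37 °C, 5% CO2. DMSO-dissolved drug added, then 48 h further incubation. Adherent cells fixed with cold TCA, suspension cells fixed after settling. Stained with 0.4% SRB, absorbance read at 515 nm. Reported as percent growth relative to no-drug control and time-zero cell number.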

[2] = test system: NCI-H226; assay: Growth inhibition of human NCI-H226 cells at 10 uM incubated for 48 hrs by sulforhodamine B assay relative to control; method in brief: as §1
[3] = test system: SR; assay: Growth inhibition of human SR cells at 10 uM incubated for 48 hrs by sulforhodamine B assay relative to control; method in brief: as §1
[4] = test system: Hs-578T; assay: Growth inhibition of human HS-578T cells at 10 uM incubated for 48 hrs by sulforhodamine B assay relative to control
Method in brief: (§2)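 NCI-60 single-dose screen. Cells were grown in RPMI 1640 with 5% FBS and 2 mM L-glutamine and plated 24 h before drug addition. Compound was added at one concentration in DMSO-derived medium and incubated for 48 h at 37 °C in 5% CO2. Read-out was SRB protein stain at 515 nm. Result is percent growth versus the no-drug control and the time-zero cell count; values below 0 indicate lethality.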

[5] = test system: OVCAR-3; assay: Growth inhibition of human OVCAR-3 cells at 10 uM incubated for 48 hrs by sulforhodamine B assay relative to control; method in brief: as §1
[6] = test system: U-251; assay: Growth inhibition of human U-251 cells at 10 uM incubated for 48 hrs by sulforhodamine B assay relative to control
Method in brief: (§3)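 NCI one-dose screen across a 59-line panel. Cells were grown in RPMI 1640 with 5% FBS and 2 mM L-glutamine, plated and pre-incubated 24 h, then exposed to drug for 48 h at 37 °C, 5% CO2. Adherent cells were fixed with cold TCA (10% final), stained with 0.4% SRB in 1% acetic acid and read at 515 nm. Result is percent growth relative to no-drug control and time-zero cell count.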

[7] = test system: MDA-MB-231; assay: Growth inhibition of human MDA-MB-231 cells at 10 uM incubated for 48 hrs by sulforhodamine B assay relative to control; method in brief: as §2
[8] = test system: MDA-MB-468; assay: Growth inhibition of human MDA-MB-468 cells at 10 uM incubated for 48 hrs by sulforhodamine B assay relative to control; method in brief: as §2
[9] = test system: UACC-62; assay: Growth inhibition of human UACC-62 cells at 10 uM incubated for 48 hrs by sulforhodamine B assay relative to control; method in brief: as §3
[10] = test system: HOP-92; assay: Growth inhibition of human HOP-92 cells at 10 uM incubated for 48 hrs by sulforhodamine B assay relative to control; method in brief: as §2
[11] = test system: NCI-H322M; assay: Growth inhibition of human NCI-H322M cells at 10 uM incubated for 48 hrs by sulforhodamine B assay relative to control; method in brief: as §1
[12] = test system: PC-3; assay: Growth inhibition of human PC-3 cells at 10 uM incubated for 48 hrs by sulforhodamine B assay relative to control; method in brief: as §1
[13] = test system: SNB-75; assay: Growth inhibition of human SNB-75 cells at 10 uM incubated for 48 hrs by sulforhodamine B assay relative to control; method in brief: as §1
[14] = test system: NCI-H460; assay: Growth inhibition of human NCI-H460 cells at 10 uM incubated for 48 hrs by sulforhodamine B assay relative to control; method in brief: as §1
[15] = test system: K562; assay: Growth inhibition of human K562 cells at 10 uM incubated for 48 hrs by sulforhodamine B assay relative to control; method in brief: as §2
[16] = test system: COLO 205; assay: Growth inhibition of human COLO 205 cells at 10 uM incubated for 48 hrs by sulforhodamine B assay relative to control; method in brief: as §2
[17] = test system: LOX IMVI; assay: Growth inhibition of human LOX IMVI cells at 10 uM incubated for 48 hrs by sulforhodamine B assay relative to control; method in brief: as §2
[18] = test system: SW-620; assay: Growth inhibition of human SW-620 cells at 10 uM incubated for 48 hrs by sulforhodamine B assay relative to control; method in brief: as §3
[19] = test system: IGROV-1; assay: Growth inhibition of human IGROV-1 cells at 10 uM incubated for 48 hrs by sulforhodamine B assay relative to control; method in brief: as §2
[20] = test system: HL-60(TB); assay: Growth inhibition of human HL-60(TB) cells at 10 uM incubated for 48 hrs by sulforhodamine B assay relative to control
Method in brief: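 NCI-60 one-dose screen: same culture, 48 h drug exposure and SRB read-out. Reported as percent growth relative to no-drug control and to time-zero cell number; 0–100 means growth inhibition, below 0 means lethality.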

[21] = test system: Malme-3M; assay: Growth inhibition of human Malme-3M cells at 10 uM incubated for 48 hrs by sulforhodamine B assay relative to control; method in brief: as §1
[22] = test system: BT-549; assay: Growth inhibition of human BT-549 cells at 10 uM incubated for 48 hrs by sulforhodamine B assay relative to control; method in brief: as §2
[23] = test system: SNB-19; assay: Growth inhibition of human SNB-19 cells at 10 uM incubated for 48 hrs by sulforhodamine B assay relative to control; method in brief: as §1
[24] = test system: MCF7; assay: Growth inhibition of human MCF7 cells at 10 uM incubated for 48 hrs by sulforhodamine B assay relative to control; method in brief: as §2
[25] = test system: M14; assay: Growth inhibition of human M14 cells at 10 uM incubated for 48 hrs by sulforhodamine B assay relative to control; method in brief: as §2
[26] = test system: OVCAR-4; assay: Growth inhibition of human OVCAR-4 cells at 10 uM incubated for 48 hrs by sulforhodamine B assay relative to control; method in brief: as §1
[27] = test system: UO-31; assay: Growth inhibition of human UO-31 cells at 10 uM incubated for 48 hrs by sulforhodamine B assay relative to control; method in brief: as §3
[28] = test system: MDA-MB-435; assay: Growth inhibition of human MDA-MB-435 cells at 10 uM incubated for 48 hrs by sulforhodamine B assay relative to control; method in brief: as §2
[29] = test system: NCI/ADR-RES; assay: Growth inhibition of human NCI/ADR-RES cells at 10 uM incubated for 48 hrs by sulforhodamine B assay relative to control; method in brief: as §1
[30] = test system: NCI-H23; assay: Growth inhibition of human NCI-H23 cells at 10 uM incubated for 48 hrs by sulforhodamine B assay relative to control; method in brief: as §1
[31] = test system: MOLT-4; assay: Growth inhibition of human MOLT-4 cells at 10 uM incubated for 48 hrs by sulforhodamine B assay relative to control; method in brief: as §1
[32] = test system: SK-MEL-2; assay: Growth inhibition of human SK-MEL-2 cells at 10 uM incubated for 48 hrs by sulforhodamine B assay relative to control; method in brief: as §1
[33] = test system: SF-295; assay: Growth inhibition of human SF-295 cells at 10 uM incubated for 48 hrs by sulforhodamine B assay relative to control; method in brief: as §1
[34] = test system: EKVX; assay: Growth inhibition of human EKVX cells at 10 uM incubated for 48 hrs by sulforhodamine B assay relative to control; method in brief: as §2
[35] = test system: SF-268; assay: Growth inhibition of human SF-268 cells at 10 uM incubated for 48 hrs by sulforhodamine B assay relative to control; method in brief: as §1
[36] = test system: OVCAR-5; assay: Growth inhibition of human OVCAR-5 cells at 10 uM incubated for 48 hrs by sulforhodamine B assay relative to control; method in brief: as §1

Measured: inhibition of growth at 10 µM

COc1cc2nc(-c3ccc(Cl)cc3)cc(OCCCN3CCOCC3)c2cc1OC
62%: all assays above
